Screening data (PubChem)
FGF22 binding: FGF22 (human) thermal shift binding | recombinant FGF22 thermal shift, SYPRO orange fluorescence; percent of sucrose octasulfate shift, DMSO zero | 340,000 tested, 1.5% active | activity (Tm shift, normalised), % at 9.99 µM;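 active = mean Tm shift, scaled 0 neutral to 100 positive control, at about 1.3% or above, every replicate too, limit read from the data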
Target sequence (Q9HCT0 whole entry, looked up): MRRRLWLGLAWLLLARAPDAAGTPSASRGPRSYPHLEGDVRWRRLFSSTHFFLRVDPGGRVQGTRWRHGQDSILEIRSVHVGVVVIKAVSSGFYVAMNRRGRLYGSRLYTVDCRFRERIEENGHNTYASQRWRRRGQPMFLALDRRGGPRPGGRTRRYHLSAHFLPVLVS
S100A4 MyoIIA: inhibitors of human S100A4 binding to myosin IIA peptide; P26447; S100A4/TAMRA-MyoIIA peptide fluorescence polarization; inhibition, % at 10.7 µM; 360,000 tested, 0.14% active; AID 652163;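 active = mean inhibition of at least 70% across replicates, with every replicate also reaching that level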
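Test system – S100A4 monomer (human) · Compound – single-point compound testing · Schedule – 5 min incubation before reading · Probe or stimulus – TAMRA-labelled myosin IIA heavy-chain peptide probe, 5 nM · Benchmarks – neutral control DMSO, positive control TFP · Medium – Calcium-containing HEPES buffer, pH 7.2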
PDI turbidity: PDI (human) enzyme inhibition; P07237; PDI insulin aggregation turbidity, A650, 90 min; inhibition, % at 10 µM; 350,000 tested, 0.052% active;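 active = mean inhibition across replicates of 30% or more, whatever share of single replicates reach that level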
ERAP1 inh: blocks human ERAP1 aminopeptidase activity. 340,000 tested, 0.15% active. inhibition, % at 10.7 µM. Q9NZ08. AID 652197. recombinant ERAP1, Leu-AMC fluorescence, 60 min;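 active = mean replicate inhibition of at least 30%, or all replicates individually reaching that 30% level; inactive = mean below 30% and not every replicate reaching it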;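 also: 0% = neutral control wells and 100% = L-leucinethiol positive control wells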
ERp5 inh: blocks human ERp5 reductase activity on insulin. inhibition, % at 9.99 µM. ERp5 insulin aggregation, absorbance 650 nm, 90 min. AID 651711. Q15084. 350,000 tested, 0.05% active;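 active = mean replicate inhibition above about 25%, with every replicate also reaching it, limit read from the data, passing the limit was not always enough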
Target sequence (Q15084 whole entry, looked up): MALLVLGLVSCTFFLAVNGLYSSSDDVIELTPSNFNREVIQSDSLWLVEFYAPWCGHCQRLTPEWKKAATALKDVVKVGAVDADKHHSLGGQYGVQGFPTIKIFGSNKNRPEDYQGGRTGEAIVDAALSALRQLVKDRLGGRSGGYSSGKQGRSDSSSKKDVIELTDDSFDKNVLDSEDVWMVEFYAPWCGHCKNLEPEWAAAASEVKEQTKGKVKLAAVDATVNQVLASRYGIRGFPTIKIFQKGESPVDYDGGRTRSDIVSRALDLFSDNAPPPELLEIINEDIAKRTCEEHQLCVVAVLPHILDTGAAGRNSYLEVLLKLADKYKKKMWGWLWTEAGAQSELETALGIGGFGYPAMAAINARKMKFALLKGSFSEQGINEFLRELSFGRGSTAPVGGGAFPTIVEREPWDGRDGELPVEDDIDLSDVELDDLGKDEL
Starred values were filed as active, the others as inactive. Only a selection was taken, and hits are over-represented in it overall.

O=C(C(=O)N1CCOCC1)c1c[nH]c2ccccc12 was read as FGF22 binding 43.2*, S100A4 MyoIIA 1.4, PDI turbidity 2.6, ERAP1 inh 1.4 and ERp5 inh 0.6.
Screening Cc1cccc(OCC(=O)NCC(=O)N/N=C/c2ccccc2)c1 returned FGF22 binding 42.9*, S100A4 MyoIIA -15.3, PDI turbidity 9.0, ERAP1 inh -3.9 and ERp5 inh -0.1.
For O=C(O)CCN(Cc1ccccc1)S(=O)(=O)c1ccc(Cl)cc1F the results were FGF22 binding 43.7*, S100A4 MyoIIA -3.0, PDI turbidity -1.0, ERAP1 inh -0.9 and ERp5 inh -3.4.
`O=C(CCn1nc(-c2ccc(Cl)cc2)ccc1=O)NCc1ccccn1` gave PDI turbidity 4.6.
`CCN1CCN(Cc2c(O)ccc3c(C)cc(=O)oc23)CC1` gave FGF22 binding 0.0, S100A4 MyoIIA -6.8, PDI turbidity 3.2, ERAP1 inh 32.8* and ERp5 inh 3.9.
Cc1ccc(C(NC(=O)N2CCCC2)C(Cl)Cl)cc1F (configuration not stated) was read as FGF22 binding 43.9*, S100A4 MyoIIA -0.6, PDI turbidity -2.8, ERAP1 inh 3.5 and ERp5 inh 4.2.
Screening Cc1nc2cc(NS(=O)(=O)c3cccc(F)c3)ccc2s1 returned FGF22 binding 44.1*, S100A4 MyoIIA 6.6, PDI turbidity 7.4, ERAP1 inh -0.9 and ERp5 inh 1.2.
For Cc1ccc(S(=O)(=O)N2[C@@H](c3ccc(Cl)c(Cl)c3)C(C(=O)O)=C[C@H]2CC2CCCC2)cc1 the results were FGF22 binding 0.2, S100A4 MyoIIA -1.2, PDI turbidity -12.1, ERAP1 inh 0.0 and ERp5 inh 0.7.
`Cc1cccc(C)c1NC(=O)COC(=O)Cc1ccsc1` gave FGF22 binding 43.3*, S100A4 MyoIIA -0.7, PDI turbidity -5.7, ERAP1 inh -0.8 and ERp5 inh -2.0.
`COc1cc(NC(=O)Nc2ccc3c(c2)OCO3)cc(OC)c1OC` gave FGF22 binding 43.1*, S100A4 MyoIIA 2.1, PDI turbidity 1.9, ERAP1 inh 0.4 and ERp5 inh -2.2.
For O=C1NC(Cc2ccc(Cl)cc2)COCc2cnnn2CCC1c1ccccc1 (configuration not stated) the results were FGF22 binding -0.4, S100A4 MyoIIA 89.7*, ERAP1 inh 0.2 and ERp5 inh 0.4.
For CCOC(=O)Cn1c2[n+](c3ccccc31)CC(O)CS2 (configuration not stated) the results were FGF22 binding 0.4, S100A4 MyoIIA 3.6, PDI turbidity -0.6, ERAP1 inh 78.2* and ERp5 inh -0.9.
COc1ccc2[nH]cc(CCNS(=O)(=O)Cc3ccccc3)c2c1 was read as FGF22 binding 43.2*, S100A4 MyoIIA 2.0, PDI turbidity 0.4, ERAP1 inh 2.1 and ERp5 inh 1.9.
Screening S=C(NCc1ccccc1Cl)NC1CCCC1 returned FGF22 binding 43.4*, S100A4 MyoIIA -2.0, PDI turbidity 5.1, ERAP1 inh -2.1 and ERp5 inh -5.1.
`O=C1NC(c2ccccc2)=CC(c2ccccc2O)N1` (configuration not stated) gave FGF22 binding -0.3, S100A4 MyoIIA -3.2, PDI turbidity -1.6, ERAP1 inh -1.2 and ERp5 inh 1.0.
For O=C(COc1ccc2ccccc2c1)N1CCN(C(=O)c2ccc([N+](=O)[O-])cc2)CC1 the results were FGF22 binding 0.4, S100A4 MyoIIA 8.1, PDI turbidity 0.1, ERAP1 inh -2.7 and ERp5 inh -1.6.
O=C(Nc1cc2c(cc1[N+](=O)[O-])OCCO2)c1cccnc1 was read as FGF22 binding 43.1*, S100A4 MyoIIA 0.5, PDI turbidity -64.1, ERAP1 inh -0.5 and ERp5 inh -1.7.
`C[C@@H]1CN([C@@H](C)CO)C(=O)c2cc(N(C)C)ccc2O[C@@H](C)CCCCO[C@@H]1CN(C)C(=O)Cc1ccccc1` gave FGF22 binding -1.0, S100A4 MyoIIA -3.5, ERAP1 inh 2.7 and ERp5 inh -1.5.
`Cc1ccc(S(=O)(=O)N2CCN(C(=O)CNC(=O)c3ccc(Cl)cc3)CC2)cc1` gave FGF22 binding 43.5*, S100A4 MyoIIA -1.6, PDI turbidity -9.4, ERAP1 inh -1.6 and ERp5 inh 4.7.
Screening O=c1c2cc(Cl)ccc2nc(-c2ccccc2)n1O returned FGF22 binding 46.0*, S100A4 MyoIIA -4.5, PDI turbidity 18.4, ERAP1 inh 6.4 and ERp5 inh 1.4.
`COc1ccc(NC(=O)N(C)C[C@H]2Oc3c(NC(=O)NC4CCCCC4)cccc3C(=O)N([C@H](C)CO)C[C@H]2C)cc1` gave FGF22 binding -1.0, S100A4 MyoIIA 88.3*, ERAP1 inh 2.3 and ERp5 inh 4.1.
COC(=O)c1ccccc1OC(=O)c1cccnc1 was read as FGF22 binding 0.2, S100A4 MyoIIA 1.4, PDI turbidity -1.9, ERAP1 inh 1.8 and ERp5 inh -2.6.
`Cc1ccccc1S(=O)(=O)N1CC(=O)N2[C@H](CO)[C@H](c3ccc(C#CCC4CCCC4)cc3)[C@@H]2C1` gave S100A4 MyoIIA 21.1, ERAP1 inh -0.6 and ERp5 inh 2.2.
CCCCCCC(=O)N/N=C(\C)Cc1ccccc1 was read as FGF22 binding 0.4, S100A4 MyoIIA -3.8, PDI turbidity 7.7, ERAP1 inh -3.1 and ERp5 inh -2.9.
For CC(C(=O)O)c1ccc2c(c1)[nH]c1ccc(Cl)cc12 (configuration not stated) the results were FGF22 binding 0.8, S100A4 MyoIIA 14.6, PDI turbidity -5.2, ERAP1 inh -9.1 and ERp5 inh -1.7.
For C=CCNC(=O)COC(=O)c1ccc(Sc2nncn2C)c([N+](=O)[O-])c1 the results were FGF22 binding 43.8*, S100A4 MyoIIA 1.6, PDI turbidity 3.2, ERAP1 inh -3.6 and ERp5 inh 2.7.
Cc1ccc(S(=O)(=O)N2C[C@H]3[C@H]4C(=O)N(c5ccccc5)C(=O)[C@H]4C[C@H](OC(=O)NCc4ccco4)[C@@]3(O)C2)cc1 was read as FGF22 binding 40.3, S100A4 MyoIIA -6.1, PDI turbidity 10.5, ERAP1 inh -2.3 and ERp5 inh -1.1.
`CC(=O)Nc1cccc(NC(=S)Nc2ccc(F)c(Cl)c2)c1` gave FGF22 binding 1.3*, S100A4 MyoIIA 3.0, PDI turbidity 1.1, ERAP1 inh 1.3 and ERp5 inh 1.4.
Screening CCc1c(C(=O)OCc2ccccc2)[nH]c(C)c1C returned FGF22 binding -0.1, S100A4 MyoIIA -1.7, PDI turbidity 1.6 and ERAP1 inh -2.4.
For CCN(CC)Cc1c(O)c(Cl)cc2c(C)cc(=O)oc12 the results were FGF22 binding 0.5, S100A4 MyoIIA 15.6, PDI turbidity -0.6, ERAP1 inh 66.0* and ERp5 inh 0.5.
